According to ChEMBL document CHEMBL1149569, “Aminopyrrolidineamide inhibitors of site-1 protease” (Bioorg Med Chem Lett, 2007):
Calls of active or inactive are those of the source. The rule behind the calls is not given here.

How the values were obtained:
[1] = molecular target: T1, Membrane-bound transcription factor site-1 protease (Homo sapiens, UniProt Q14703); test: Inhibition of human S1P expressed in CHOK1 cells; assay type: cell-based, CHO-K1
T1 sequence (Q14703 whole entry): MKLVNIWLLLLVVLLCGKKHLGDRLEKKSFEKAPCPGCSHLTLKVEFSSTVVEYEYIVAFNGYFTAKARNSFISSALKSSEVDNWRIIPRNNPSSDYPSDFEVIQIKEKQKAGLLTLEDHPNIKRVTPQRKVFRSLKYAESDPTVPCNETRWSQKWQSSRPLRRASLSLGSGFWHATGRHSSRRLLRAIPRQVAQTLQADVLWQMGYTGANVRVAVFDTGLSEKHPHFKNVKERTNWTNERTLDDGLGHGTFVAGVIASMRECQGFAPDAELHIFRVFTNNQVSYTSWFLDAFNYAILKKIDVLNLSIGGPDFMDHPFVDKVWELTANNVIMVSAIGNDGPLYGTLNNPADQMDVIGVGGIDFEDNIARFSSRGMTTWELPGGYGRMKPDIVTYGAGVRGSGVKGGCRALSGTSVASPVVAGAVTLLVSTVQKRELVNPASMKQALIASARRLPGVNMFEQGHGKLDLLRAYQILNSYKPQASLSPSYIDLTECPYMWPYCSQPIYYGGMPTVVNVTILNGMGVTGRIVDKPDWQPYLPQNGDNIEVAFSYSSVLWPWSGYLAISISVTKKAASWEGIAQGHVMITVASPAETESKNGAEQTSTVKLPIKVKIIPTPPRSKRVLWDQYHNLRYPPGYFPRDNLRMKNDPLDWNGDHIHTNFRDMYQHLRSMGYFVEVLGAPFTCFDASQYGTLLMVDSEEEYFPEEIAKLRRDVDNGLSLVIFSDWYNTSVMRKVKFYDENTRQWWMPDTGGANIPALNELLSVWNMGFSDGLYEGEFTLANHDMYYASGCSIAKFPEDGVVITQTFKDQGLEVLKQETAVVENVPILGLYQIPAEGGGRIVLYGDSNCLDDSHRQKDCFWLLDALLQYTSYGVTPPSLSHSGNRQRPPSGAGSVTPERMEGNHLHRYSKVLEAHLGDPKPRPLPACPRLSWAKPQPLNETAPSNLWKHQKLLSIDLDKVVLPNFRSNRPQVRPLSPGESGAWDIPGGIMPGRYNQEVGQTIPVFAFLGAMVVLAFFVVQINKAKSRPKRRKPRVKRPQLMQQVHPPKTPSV

[2] = molecular target: Urokinase-type plasminogen activator (Homo sapiens, UniProt P00749); test: Inhibition of urokinase
Coagulation factor X = Coagulation factor X (Homo sapiens, UniProt P00742); test: Inhibition of factor 10a
HepG2 [3] = test: Inhibition of proteolytic processing of SREBP in HepG2 cells at 10 uM; assay type: functional, cell-based; settings: Homo sapiens
Procedure, shortened: (§1)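 Hep-G2 human liver cells in culture were treated at 10 µM. SREBP proteolytic processing and nuclear translocation were then assessed.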

HepG2 [4] = test: Inhibition of nuclear translocation of SREBP in HepG2 cells at 10 uM; assay type: functional, cell-based; settings: Homo sapiens; procedure, shortened: as §1
Liver [5] = test: Reduction of HMG-CoA synthase expression in mouse liver; assay type: functional, tissue-based
Hepatocyte = test: Reduction of fatty acid synthase expression in mouse hepatocytes; assay type: functional, cell-based
Liver [6] = test: Reduction of fatty acid synthase expression in mouse liver; assay type: functional, tissue-based
HepG2 [7] = test: Inhibition of cholesterol synthesis in HepG2 cells; assay type: functional, cell-based; settings: Homo sapiens
Liver [8] = test: Inhibition of cholesterol synthesis in rat liver; assay type: functional, tissue-based
HepG2 [9] = test: Inhibition of fatty acid synthesis in HepG2 cells at 10 uM; assay type: functional; settings: Homo sapiens
Liver [10] = test: Inhibition of fatty acid synthesis in rat liver at 10 uM; assay type: functional
HepG2 [11] = test: Inhibition of LDL receptor gene expression in HepG2 cells; assay type: functional, cell-based; settings: Homo sapiens
[12] = molecular target: Low-density lipoprotein receptor (Homo sapiens) (UniProt P01130); test: Inhibition of LDL receptor-mediated LDL internalization in HepG2 cells; assay type: cell-based
[13] = Plasma clearance in rat; assay type: ADME, organism-based
[14] = Oral bioavailability in rat; assay type: ADME, organism-based; settings: in vivo
Mus musculus [15] = test: Antilipogenic activity in CD1 mouse assessed as reduction of HMG-CoA synthase gene expression at 10 mg/kg, ip every 6 hrs for 24 hrs; assay type: functional; design: scale not given: the % may be the effect or the level left; settings: route intraperitoneal
Procedure, shortened: (§2)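 Male CD1 mice, n = 5 per group, given 10 or 30 mg/kg/dose intraperitoneally every 6 h for 24 h (acute 24 h efficacy). Hepatic HMG-CoA synthase, fatty acid synthase and LDL receptor gene expression were measured in liver tissue samples. Cholesterol and fatty acid synthetic pathway activity was measured in the animals.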

Mus musculus [16] = test: Antilipogenic activity in CD1 mouse assessed as reduction of HMG-CoA synthase gene expression at 30 mg/kg, ip every 6 hrs for 24 hrs; assay type: functional; design: scale not given: the % may be the effect or the level left; settings: route intraperitoneal; procedure, shortened: as §2
Mus musculus [17] = test: Antilipogenic activity in CD1 mouse assessed as reduction of fatty acid synthase gene expression at 10 mg/kg, ip every 6 hrs for 24 hrs; assay type: functional; design: scale not given: the % may be the effect or the level left; settings: route intraperitoneal; procedure, shortened: as §2
Mus musculus [18] = test: Antilipogenic activity in CD1 mouse assessed as reduction of fatty acid synthase gene expression at 30 mg/kg, ip every 6 hrs for 24 hrs; assay type: functional; design: scale not given: the % may be the effect or the level left; settings: route intraperitoneal; procedure, shortened: as §2
Mus musculus [19] = test: Antilipogenic activity in CD1 mouse assessed as inhibition of cholesterol synthetic pathway at 10 mg/kg, ip every 6 hrs for 24 hrs; assay type: functional; design: scale not given: the % may be the effect or the level left; settings: route intraperitoneal; procedure, shortened: as §2
Mus musculus [20] = test: Antilipogenic activity in CD1 mouse assessed as inhibition of cholesterol synthetic pathway at 30 mg/kg, ip every 6 hrs for 24 hrs; assay type: functional; design: scale not given: the % may be the effect or the level left; settings: route intraperitoneal; procedure, shortened: as §2
Mus musculus [21] = test: Antilipogenic activity in CD1 mouse assessed as inhibition of fatty acid synthetic pathway at 10 mg/kg, ip every 6 hrs for 24 hrs; assay type: functional; design: scale not given: the % may be the effect or the level left; settings: route intraperitoneal; procedure, shortened: as §2
Mus musculus [22] = test: Antilipogenic activity in CD1 mouse assessed as inhibition of fatty acid synthetic pathway at 30 mg/kg, ip every 6 hrs for 24 hrs; assay type: functional; design: scale not given: the % may be the effect or the level left; settings: route intraperitoneal; procedure, shortened: as §2
Mus musculus [23] = test: Antilipogenic activity in CD1 mouse assessed as reduction of LDL receptor gene expression at 30 mg/kg, ip every 6 hrs for 24 hrs; assay type: functional; design: scale not given: the % may be the effect or the level left; settings: route intraperitoneal; procedure, shortened: as §2
Hep-G2 (Homo sapiens) = test: Reduction of HMG-CoA synthase expression in human Hep-G2 cells

Coagulation factor X, sequence (P00742 41-179 limits assumed): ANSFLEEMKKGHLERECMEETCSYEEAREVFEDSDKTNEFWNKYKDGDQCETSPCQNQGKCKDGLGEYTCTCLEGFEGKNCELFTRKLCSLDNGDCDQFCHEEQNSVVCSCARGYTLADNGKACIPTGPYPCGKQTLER
Coagulation factor X, sequence (P00742 235-488 limits assumed): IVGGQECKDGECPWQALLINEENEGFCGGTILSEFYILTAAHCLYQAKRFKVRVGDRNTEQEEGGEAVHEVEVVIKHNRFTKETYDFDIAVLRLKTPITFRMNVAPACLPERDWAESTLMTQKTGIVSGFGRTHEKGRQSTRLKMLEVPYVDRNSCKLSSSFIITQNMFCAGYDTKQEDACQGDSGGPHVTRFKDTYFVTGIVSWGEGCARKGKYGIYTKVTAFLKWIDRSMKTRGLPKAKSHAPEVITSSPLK
Low-density lipoprotein receptor (Homo sapiens), sequence (P01130 whole entry): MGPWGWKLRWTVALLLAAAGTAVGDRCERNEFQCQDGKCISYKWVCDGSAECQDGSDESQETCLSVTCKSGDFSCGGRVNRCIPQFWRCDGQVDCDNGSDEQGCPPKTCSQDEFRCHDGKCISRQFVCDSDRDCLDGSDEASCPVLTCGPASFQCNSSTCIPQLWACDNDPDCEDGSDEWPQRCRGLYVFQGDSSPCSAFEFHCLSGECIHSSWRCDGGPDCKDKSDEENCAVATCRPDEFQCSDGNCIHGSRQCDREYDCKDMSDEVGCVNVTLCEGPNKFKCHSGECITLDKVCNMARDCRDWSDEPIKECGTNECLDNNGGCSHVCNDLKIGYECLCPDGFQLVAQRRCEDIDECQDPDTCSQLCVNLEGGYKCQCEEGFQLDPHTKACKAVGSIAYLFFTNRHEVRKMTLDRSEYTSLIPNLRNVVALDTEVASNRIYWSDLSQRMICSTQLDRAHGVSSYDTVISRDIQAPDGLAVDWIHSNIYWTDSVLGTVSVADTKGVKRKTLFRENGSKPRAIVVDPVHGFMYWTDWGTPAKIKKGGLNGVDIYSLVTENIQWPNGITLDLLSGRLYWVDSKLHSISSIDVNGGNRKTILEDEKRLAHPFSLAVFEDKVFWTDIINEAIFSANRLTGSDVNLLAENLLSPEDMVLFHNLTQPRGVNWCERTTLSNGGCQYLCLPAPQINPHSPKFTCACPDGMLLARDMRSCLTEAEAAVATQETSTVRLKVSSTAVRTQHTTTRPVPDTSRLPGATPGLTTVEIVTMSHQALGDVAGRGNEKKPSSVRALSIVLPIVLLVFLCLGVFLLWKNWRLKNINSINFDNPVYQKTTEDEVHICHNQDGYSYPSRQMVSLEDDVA

Compound `CC(C)Oc1ccc(C(=O)N(CCc2cccc(Cl)c2)C2CCNC2)cc1` (centres undefined) has an IC50 [1] of 9600 nM.
`COc1ccccc1CCN(C(=O)c1ccc(OCc2ccccc2)cc1)C1CCNC1` (centres undefined) showed an IC50 [1] of 310 nM.
`CC(C)Oc1ccc(C(=O)N(CCc2ccccc2Cl)C2CCN(C=O)C2)cc1` (centres undefined) showed an IC50 [1] of over 30000 nM.
`CCN(CC)Cc1ccc(C(=O)N(CCc2ccccc2Cl)C2CCNC2)cc1` (centres undefined) gave an IC50 [1] of 840 nM.
In the case of `CC(C)Oc1ccc(C(=O)N(CCc2ccccc2F)C2CCNC2)cc1` (centres undefined), the IC50 [1] is reported as 9000 nM.
In the case of `COc1ccccc1CCN(C(=O)c1ccc(CN2CC3CCCC2C3)cc1)C1CCNC1` (centres undefined), the IC50 [1] is reported as 29 nM.
Compound `O=C(c1ccc(CN2CCCCC2)cc1)N(CCc1ccccc1Cl)C1CCOC1` (centres undefined) has an IC50 [1] of over 30000 nM.
Compound `CCN(CC)Cc1ccc(C(=O)N(CCc2ccc(Cl)cc2)C2CCNC2)cc1` (centres undefined) has an IC50 [1] of 3700 nM.
With `CCOc1ccccc1CCN(C(=O)c1ccc(CN(CC)CC)cc1)C1CCNC1` (centres undefined) the IC50 [1] was 16000 nM.
For `CC(C)Oc1ccc(C(=O)N(CCc2ccccc2Cl)C2CCNC2)cc1` (centres undefined), the IC50 [1] was 1400 nM.
With `O=C(c1ccc(OCc2ccccc2)cc1)N(CCc1cccc(Cl)c1)C1CCNC1` (centres undefined) the IC50 [1] was 510 nM.
For `CC(C)Oc1ccc(C(=O)N(Cc2ccccc2Cl)C2CCNC2)cc1` (centres undefined), the IC50 [1] was over 5000 nM.
Compound `Cc1ccccc1C1CCCN(Cc2ccc(C(=O)N(CCc3ccccc3Cl)C3CCNC3)cc2)C1` (centres undefined) has an IC50 [1] of 8 nM.
Work on `CCN(CC)Cc1ccc(C(=O)N(CCc2ccccc2OC)[C@@H]2CCNC2)cc1` yielded an IC50 [1] of 170 nM, an IC50 [2] of 50000 nM and an IC50 (Coagulation factor X) of 100000 nM. For the same compound, the Activity (HepG2 [3]) was “Active”, the Activity (HepG2 [4]) was “Active” and the EC50 (Liver [5]) was 300 nM. For the same compound, the EC50 (Hepatocyte) was 2000 nM, the EC50 (Liver [6]) was 2000 nM and the EC50 (HepG2 [7]) was 600 nM. For the same compound, the EC50 (Liver [8]) was 600 nM, the inhibition at 10 µM (HepG2 [9]) was 43% and the inhibition at 10 µM (Liver [10]) was 43%. For the same compound, the Activity (HepG2 [11]) was “Active”, the Activity [12] was “Active” and the clearance [13] was 75 mL/min/kg. For the same compound, the bioavailability [14] was 5%, the Activity (Mus musculus [15]) was over 80% and the Activity (Mus musculus [16]) was over 80%. The Activity (Mus musculus [17]) was 50%, the Activity (Mus musculus [18]) was 75% and the Activity (Mus musculus [19]) was 50%. The Activity (Mus musculus [20]) was 80%, the Activity (Mus musculus [21]) was 50% and the Activity (Mus musculus [22]) was 80%. It also gave an Activity (Mus musculus [23]) of 35% and an EC50 (Hep-G2 (Homo sapiens)) of 300 nM.
`COc1ccccc1CCN(C(=O)c1ccc(CN2CCCCC2)cc1)C1CCNC1` (centres undefined) showed an IC50 [1] of 250 nM.
Work on `CC(C)Oc1ccc(C(=O)N(CCc2ccccc2Cl)C2CNC2)cc1` yielded an IC50 [1] of over 30000 nM.
Work on `CC(C)Oc1ccc(C(=O)N(CCc2ccccc2Cl)C2CCSC2)cc1` (centres undefined) yielded an IC50 [1] of over 30000 nM.
For `COc1ccccc1CCN(C(=O)c1ccc(CN2CCCC(C(N)=O)C2)cc1)C1CCNC1` (centres undefined), the IC50 [1] was 160 nM.
Compound `COc1ccccc1CCN(C(=O)c1ccc(CN2CC3CCC2C3)cc1)C1CCNC1` (centres undefined) has an IC50 [1] of 95 nM.
`CCN(CC)Cc1ccc(C(=O)N(CCc2ccccc2OC)C2CCNC2)cc1` (centres undefined) showed an IC50 [1] of 540 nM.
`COC[C@@H]1CCCN1Cc1ccc(C(=O)N(CCc2ccccc2OC)C2CCNC2)cc1` (some centres undefined) showed an IC50 [1] of 140 nM.
Work on `CC(C)Oc1ccc(C(=O)N(CCc2ccccc2Cl)C2CCCNC2)cc1` (centres undefined) yielded an IC50 [1] of over 30000 nM.
For `CCN(CC)Cc1ccc(C(=O)N(CCc2ccccc2C)C2CCNC2)cc1` (centres undefined), the IC50 [1] was 1600 nM.
Compound `COc1ccccc1CCN(C(=O)c1ccc(CN2CCCC(c3ccccc3C)C2)cc1)C1CCNC1` (centres undefined) has an IC50 [1] of 37 nM.
`CC(C)Oc1ccc(C(=O)N(CCc2ccccc2Cl)C2CCN(C)C2)cc1` (centres undefined) gave an IC50 [1] of over 30000 nM.
`O=C(c1ccc(OCc2ccccc2)cc1)N(CCc1ccccc1Cl)C1CCNC1` (centres undefined) gave an IC50 [1] of 590 nM.
Compound `CCN(CC)Cc1ccc(C(=O)N(CCc2ccccc2OC)[C@H]2CCNC2)cc1` has an IC50 [1] of 970 nM.
For `COc1ccccc1CCN(C(=O)c1ccc(CN[C@H]2CCCC[C@@H]2O)cc1)C1CCNC1` (some centres undefined), the IC50 [1] was 100 nM.
`CCN(CC)Cc1ccc(C(=O)N(CCc2c(Cl)cccc2Cl)C2CCNC2)cc1` (centres undefined) showed an IC50 [1] of 430 nM.
